# Values joined by “and” are separate entries in the source; they are usually repeats but may differ in a detail not shown here. Equal entries are not always repeated.
# System: HEK-293T
# Experiment: Multiplex assay against HEK293T
# Format: toxicity, cell-based
# Conditions: human, number of replicates 2
# Method in brief: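 Live cells were stained at seeding with Hoechst33342, BioTracker Green Microtubule Cytoskeleton Dye, MitoTracker Red and Annexin V Alexa Fluor 680. Following compound addition, they were imaged on a CQ1 microscope at 37°C and 5% CO2 and gated by CellPathfinder machine learning into Hoechst high-intensity objects or normal cells, with normal cells split into healthy, pyknosed or fragmented nuclei and pyknosed cells into mitotic or apoptotic. Tubulin, mitochondrial-mass and membrane-permeability phenotypes are per cents of healthy-nucleus cells.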
# [1] = 12 h, 1 µM, compound concentration 1 uM
# [2] = 12 h, 10 µM, compound concentration 10 uM
# [3] = 24 h, 1 µM, compound concentration 1 uM
# [4] = 24 h, 10 µM, compound concentration 10 uM
# [5] = 48 h, 1 µM, compound concentration 1 uM
# [6] = 48 h, 10 µM, compound concentration 10 uM
structure (smiles),measurement,setting,value
Cn1cc(-n2cnc3c(NCc4nc5cc(Cl)c(Cl)cc5[nH]4)nc(N4CCOCC4)nc32)cn1,Population Apoptotic (%),[1],69% and 59%
same,Population Fragmented Nuclei (%),[1],3% and 5%
same,Population Healthy Nuclei (%),[1],76% and 75%
same,Population Hoechst High Intensity Objects (%),[1],16% and 17%
same,Population Membrane Permeable-Phenotype (%),[1],3% and 1%
same,Population Mitochondria Different-Phenotype (%),[1],65% and 66%
same,Population Mitotic Cells (%),[1],30% and 40%
same,Population Normal (%),[1],83% and 82%
same,Population Pyknosed Nuclei (%),[1],20% and 19%
same,Population Tubulin-Different-Phenotype (%),[1],83% and 84%
same,Total Cell Count,[1],293 and 335
same,Population Apoptotic (%),[2],71% and 65%
same,Population Fragmented Nuclei (%),[2],4% and 2%
same,Population Healthy Nuclei (%),[2],78% and 76%
same,Population Hoechst High Intensity Objects (%),[2],18% and 12%
same,Population Membrane Permeable-Phenotype (%),[2],1% and 2%
same,Population Mitochondria Different-Phenotype (%),[2],77% and 73%
same,Population Mitotic Cells (%),[2],28% and 34%
same,Population Normal (%),[2],81% and 87%
same,Population Pyknosed Nuclei (%),[2],16% and 20%
same,Population Tubulin-Different-Phenotype (%),[2],95% and 96%
same,Total Cell Count,[2],262 and 266
same,Population Apoptotic (%),[3],72% and 66%
same,Population Fragmented Nuclei (%),[3],2% and 4%
same,Population Healthy Nuclei (%),[3],72% and 74%
same,Population Hoechst High Intensity Objects (%),[3],25% and 27%
same,Population Membrane Permeable-Phenotype (%),[3],3% and 0%
same,Population Mitochondria Different-Phenotype (%),[3],75% and 82%
same,Population Mitotic Cells (%),[3],27% and 33%
same,Population Normal (%),[3],74% and 72%
same,Population Pyknosed Nuclei (%),[3],25% and 20%
same,Population Tubulin-Different-Phenotype (%),[3],78% and 89%
same,Total Cell Count,[3],256 and 257
same,Population Apoptotic (%),[4],69% and 85%
same,Population Fragmented Nuclei (%),[4],2% and 5%
same,Population Healthy Nuclei (%),[4],81% and 80%
same,Population Hoechst High Intensity Objects (%),[4],21% and 11%
same,Population Membrane Permeable-Phenotype (%),[4],2% and 0%
same,Population Mitochondria Different-Phenotype (%),[4],87% and 88%
same,Population Mitotic Cells (%),[4],30% and 14%
same,Population Normal (%),[4],78% and 88%
same,Population Pyknosed Nuclei (%),[4],15% and 13%
same,Population Tubulin-Different-Phenotype (%),[4],92% and 95%
same,Total Cell Count,[4],217
same,Population Apoptotic (%),[5],69% and 62%
same,Population Fragmented Nuclei (%),[5],7% and 6%
same,Population Healthy Nuclei (%),[5],69% and 74%
same,Population Hoechst High Intensity Objects (%),[5],20% and 29%
same,Population Membrane Permeable-Phenotype (%),[5],5% and 1%
same,Population Mitochondria Different-Phenotype (%),[5],66% and 78%
same,Population Mitotic Cells (%),[5],30% and 37%
same,Population Normal (%),[5],79% and 70%
same,Population Pyknosed Nuclei (%),[5],22% and 19%
same,Population Tubulin-Different-Phenotype (%),[5],75% and 87%
same,Total Cell Count,[5],308 and 317
same,Population Apoptotic (%),[6],70% and 84%
same,Population Fragmented Nuclei (%),[6],5%
same,Population Healthy Nuclei (%),[6],78% and 70%
same,Population Hoechst High Intensity Objects (%),[6],17% and 11%
same,Population Membrane Permeable-Phenotype (%),[6],1% and 2%
same,Population Mitochondria Different-Phenotype (%),[6],89% and 87%
same,Population Mitotic Cells (%),[6],29% and 16%
same,Population Normal (%),[6],82% and 88%
same,Population Pyknosed Nuclei (%),[6],16% and 23%
same,Population Tubulin-Different-Phenotype (%),[6],94% and 93%
same,Total Cell Count,[6],275 and 237
CCNc1ccc(-c2nn(-c3ccccc3C)c3c2C(C)Cc2nc(NC(=O)OC)sc2-3)cn1.O=C(O)C(F)(F)F (configuration not stated),Population Apoptotic (%),[1],69% and 60%
same,Population Fragmented Nuclei (%),[1],4% and 5%
same,Population Healthy Nuclei (%),[1],86% and 81%
same,Population Hoechst High Intensity Objects (%),[1],11% and 12%
same,Population Membrane Permeable-Phenotype (%),[1],2%
same,Population Mitochondria Different-Phenotype (%),[1],45% and 38%
same,Population Mitotic Cells (%),[1],30% and 39%
same,Population Normal (%),[1],88% and 87%
same,Population Pyknosed Nuclei (%),[1],8% and 13%
same,Population Tubulin-Different-Phenotype (%),[1],74% and 65%
same,Total Cell Count,[1],430 and 487
same,Population Apoptotic (%),[2],73% and 72%
same,Population Fragmented Nuclei (%),[2],3% and 4%
same,Population Healthy Nuclei (%),[2],85% and 79%
same,Population Hoechst High Intensity Objects (%),[2],10%
same,Population Membrane Permeable-Phenotype (%),[2],3%
same,Population Mitochondria Different-Phenotype (%),[2],74% and 79%
same,Population Mitotic Cells (%),[2],26% and 27%
same,Population Normal (%),[2],89%
same,Population Pyknosed Nuclei (%),[2],10% and 16%
same,Population Tubulin-Different-Phenotype (%),[2],94% and 96%
same,Total Cell Count,[2],308 and 225
same,Population Apoptotic (%),[3],58% and 82%
same,Population Fragmented Nuclei (%),[3],5%
same,Population Healthy Nuclei (%),[3],82% and 81%
same,Population Hoechst High Intensity Objects (%),[3],26% and 16%
same,Population Membrane Permeable-Phenotype (%),[3],0%
same,Population Mitochondria Different-Phenotype (%),[3],44% and 63%
same,Population Mitotic Cells (%),[3],41% and 17%
same,Population Normal (%),[3],73% and 83%
same,Population Pyknosed Nuclei (%),[3],11% and 12%
same,Population Tubulin-Different-Phenotype (%),[3],72% and 85%
same,Total Cell Count,[3],409 and 322
same,Population Apoptotic (%),[4],54% and 66%
same,Population Fragmented Nuclei (%),[4],6% and 5%
same,Population Healthy Nuclei (%),[4],76% and 74%
same,Population Hoechst High Intensity Objects (%),[4],13% and 16%
same,Population Membrane Permeable-Phenotype (%),[4],1%
same,Population Mitochondria Different-Phenotype (%),[4],86% and 85%
same,Population Mitotic Cells (%),[4],45% and 33%
same,Population Normal (%),[4],86% and 83%
same,Population Pyknosed Nuclei (%),[4],16% and 19%
same,Population Tubulin-Different-Phenotype (%),[4],89% and 95%
same,Total Cell Count,[4],234 and 199
same,Population Apoptotic (%),[5],75% and 85%
same,Population Fragmented Nuclei (%),[5],11%
same,Population Healthy Nuclei (%),[5],69% and 74%
same,Population Hoechst High Intensity Objects (%),[5],28% and 29%
same,Population Membrane Permeable-Phenotype (%),[5],0%
same,Population Mitochondria Different-Phenotype (%),[5],43% and 50%
same,Population Mitotic Cells (%),[5],24% and 14%
same,Population Normal (%),[5],71% and 70%
same,Population Pyknosed Nuclei (%),[5],19% and 14%
same,Population Tubulin-Different-Phenotype (%),[5],75% and 80%
same,Total Cell Count,[5],418 and 399
same,Population Apoptotic (%),[6],73% and 66%
same,Population Fragmented Nuclei (%),[6],5% and 3%
same,Population Healthy Nuclei (%),[6],86% and 81%
same,Population Hoechst High Intensity Objects (%),[6],19% and 13%
same,Population Membrane Permeable-Phenotype (%),[6],2% and 1%
same,Population Mitochondria Different-Phenotype (%),[6],83% and 80%
same,Population Mitotic Cells (%),[6],26% and 33%
same,Population Normal (%),[6],80% and 86%
same,Population Pyknosed Nuclei (%),[6],7% and 15%
same,Population Tubulin-Different-Phenotype (%),[6],89% and 93%
same,Total Cell Count,[6],239 and 207
N=C(N)NCCC[C@H](NC(=O)COCC(c1ccccc1)c1ccccc1)C(=O)O.O=C(O)C(F)(F)F,Population Apoptotic (%),[1],49% and 39%
same,Population Fragmented Nuclei (%),[1],2%
same,Population Healthy Nuclei (%),[1],85%
same,Population Hoechst High Intensity Objects (%),[1],5% and 6%
same,Population Membrane Permeable-Phenotype (%),[1],2% and 3%
same,Population Mitochondria Different-Phenotype (%),[1],13% and 9%
same,Population Mitotic Cells (%),[1],50% and 60%
same,Population Normal (%),[1],94% and 93%
same,Population Pyknosed Nuclei (%),[1],12% and 11%
same,Population Tubulin-Different-Phenotype (%),[1],54% and 41%
same,Total Cell Count,[1],596 and 692
same,Population Apoptotic (%),[2],60% and 68%
same,Population Fragmented Nuclei (%),[2],5% and 6%
same,Population Healthy Nuclei (%),[2],80% and 81%
same,Population Hoechst High Intensity Objects (%),[2],9% and 8%
same,Population Membrane Permeable-Phenotype (%),[2],2%
same,Population Mitochondria Different-Phenotype (%),[2],19% and 14%
same,Population Mitotic Cells (%),[2],39% and 31%
same,Population Normal (%),[2],90% and 91%
same,Population Pyknosed Nuclei (%),[2],14% and 12%
same,Population Tubulin-Different-Phenotype (%),[2],55% and 41%
same,Total Cell Count,[2],543 and 565
same,Population Apoptotic (%),[3],43% and 44%
same,Population Fragmented Nuclei (%),[3],4%
same,Population Healthy Nuclei (%),[3],89% and 88%
same,Population Hoechst High Intensity Objects (%),[3],7% and 10%
same,Population Membrane Permeable-Phenotype (%),[3],3%
same,Population Mitochondria Different-Phenotype (%),[3],2% and 3%
same,Population Mitotic Cells (%),[3],56% and 55%
same,Population Normal (%),[3],92% and 89%
same,Population Pyknosed Nuclei (%),[3],5% and 7%
same,Population Tubulin-Different-Phenotype (%),[3],20% and 31%
same,Total Cell Count,[3],1117 and 835
same,Population Apoptotic (%),[4],49% and 48%
same,Population Fragmented Nuclei (%),[4],6% and 7%
same,Population Healthy Nuclei (%),[4],83% and 79%
same,Population Hoechst High Intensity Objects (%),[4],7%
same,Population Membrane Permeable-Phenotype (%),[4],2%
same,Population Mitochondria Different-Phenotype (%),[4],7% and 6%
same,Population Mitotic Cells (%),[4],50% and 51%
same,Population Normal (%),[4],92%
same,Population Pyknosed Nuclei (%),[4],9% and 12%
same,Population Tubulin-Different-Phenotype (%),[4],27% and 25%
same,Total Cell Count,[4],838 and 806
same,Population Apoptotic (%),[5],12%
same,Population Fragmented Nuclei (%),[5],15% and 9%
same,Population Healthy Nuclei (%),[5],82% and 87%
same,Population Hoechst High Intensity Objects (%),[5],9% and 7%
same,Population Membrane Permeable-Phenotype (%),[5],5% and 4%
same,Population Mitochondria Different-Phenotype (%),[5],0%
same,Population Mitotic Cells (%),[5],87%
same,Population Normal (%),[5],90% and 92%
same,Population Pyknosed Nuclei (%),[5],2% and 3%
same,Population Tubulin-Different-Phenotype (%),[5],10% and 14%
same,Total Cell Count,[5],3157 and 1745
same,Population Apoptotic (%),[6],14% and 24%
same,Population Fragmented Nuclei (%),[6],15% and 13%
same,Population Healthy Nuclei (%),[6],81% and 83%
same,Population Hoechst High Intensity Objects (%),[6],7% and 6%
same,Population Membrane Permeable-Phenotype (%),[6],7% and 4%
same,Population Mitochondria Different-Phenotype (%),[6],0%
same,Population Mitotic Cells (%),[6],85% and 75%
same,Population Normal (%),[6],92% and 93%
same,Population Pyknosed Nuclei (%),[6],2%
same,Population Tubulin-Different-Phenotype (%),[6],12% and 10%
same,Total Cell Count,[6],2204 and 2125
CS(=O)(=O)c1ccc(C(=O)Nc2cccc(COc3ccc(Br)cc3CN3CC[C@H](O)C3)c2)cc1.O=CO,Population Apoptotic (%),[1],50% and 69%
same,Population Fragmented Nuclei (%),[1],2% and 3%
same,Population Healthy Nuclei (%),[1],72% and 70%
same,Population Normal (%),[1],87% and 88%
same,Total Cell Count,[1],490 and 407
same,Population Apoptotic (%),[2],46%
same,Population Fragmented Nuclei (%),[2],3% and 2%
same,Population Healthy Nuclei (%),[2],85%
same,Population Normal (%),[2],93% and 94%
same,Total Cell Count,[2],467 and 532
same,Population Fragmented Nuclei (%),[3],6% and 5%
same,Population Healthy Nuclei (%),[3],79% and 76%
same,Population Normal (%),[3],89% and 90%
same,Total Cell Count,[3],663 and 599
same,Population Apoptotic (%),[4],57% and 66%
same,Population Fragmented Nuclei (%),[4],3% and 4%
same,Population Healthy Nuclei (%),[4],80% and 85%
same,Population Normal (%),[4],95% and 91%
same,Total Cell Count,[4],543 and 659
same,Population Apoptotic (%),[5],46%
same,Population Fragmented Nuclei (%),[5],13% and 10%
same,Population Healthy Nuclei (%),[5],80% and 84%
same,Population Normal (%),[5],90%
same,Total Cell Count,[5],1404 and 1241
same,Population Apoptotic (%),[6],32%
same,Population Fragmented Nuclei (%),[6],5% and 6%
same,Population Healthy Nuclei (%),[6],86%
same,Population Normal (%),[6],93% and 92%
same,Total Cell Count,[6],812 and 937

# Reference: ChEMBL document CHEMBL5303300, “EUbOPEN Chemogenomics Library - Multiplex” (2023)
